# Results reported in PMC8952960 (Nature chemistry, 2021).
# What was measured:
# [1] = target: K351R mutant of Ku70 with Ku80 (Homo sapiens, UniProt P12956, K351R); test: Ku70/Ku80 heterodimerization assay, K351R mutant of Ku70; assay type: biochemical
# How it was run: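 FLAG-Ku70 (WT or K351R) HEK293T lysates were sonicated in 1% NP-40 buffer with protease inhibitors and normalised to 1.0 mg·mL⁻¹. They were treated with test compound or DMSO (1 h, 23 °C), then mixed with WT Ku80 lysate (1.0 mg·mL⁻¹, 1 h, 23 °C). Anti-FLAG co-IP (1 h, 4 °C) and four washes in 0.2% NP-40 buffer followed, with anti-HA immunoblot read-out.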
# [2] = target: K351 of XRCC6 (Ku70) (Homo sapiens, UniProt P12956); test: competitive isoTOP-ABPP, XRCC6; assay type: binding
# How it was run: (§1)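 Human cancer cell (MDA-MB-231, Ramos) soluble or membrane fractions at 1.8 mg·mL⁻¹, or live cells, were exposed to test compound or DMSO. Proteomes were then labelled with lysine probe 1 (100 µM, 1 h, 23 °C). Compound samples were clicked to light and DMSO samples to heavy TEV-biotin tags, then streptavidin-enriched, trypsinised, TEV-released and analysed by MS. R was taken as the median peptide ratio per lysine.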
# [3] = target: Ku70/Ku80 heterodimer (Homo sapiens, UniProt P12956); test: Ku70/Ku80 heterodimerization assay; assay type: biochemical; details: pre-treatment of recombinantly expressed Ku70
# [4] = target: preformed Ku70-Ku80 complex (Homo sapiens, UniProt P12956); test: treatment of preformed Ku70-Ku80 complex; assay type: biochemical; details: 1 h, 23 °C
# How it was run: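 Lysates of HEK293T cells co-expressing WT Ku80 with WT or K351R Ku70 were first anti-Flag co-immunoprecipitated (1 h, 4 °C). The captured complex was then exposed to test compound or DMSO at the stated concentrations (1 h, 23 °C), washed, and analysed by Western blot. Blots represent four independent experiments.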
# [5] = target: T1, K53 of GSTT2B (Homo sapiens, UniProt P0CG30); test: competitive isoTOP-ABPP; assay type: binding
# T1 sequence (P0CG30 1-244): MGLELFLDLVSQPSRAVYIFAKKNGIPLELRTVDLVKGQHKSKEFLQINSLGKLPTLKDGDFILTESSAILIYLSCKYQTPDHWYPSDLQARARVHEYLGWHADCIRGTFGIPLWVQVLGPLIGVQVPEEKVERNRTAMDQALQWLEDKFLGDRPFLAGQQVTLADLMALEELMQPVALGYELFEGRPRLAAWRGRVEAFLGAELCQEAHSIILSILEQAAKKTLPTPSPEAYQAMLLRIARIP
# How it was run: as §1
# [6] = target: T2, K404 of CPOX (Homo sapiens, UniProt P36551); test: competitive isoTOP-ABPP with probe P1, CPOX lysines; assay type: binding; details: R ≥ 4 defines liganded
# T2 sequence (P36551 111-454): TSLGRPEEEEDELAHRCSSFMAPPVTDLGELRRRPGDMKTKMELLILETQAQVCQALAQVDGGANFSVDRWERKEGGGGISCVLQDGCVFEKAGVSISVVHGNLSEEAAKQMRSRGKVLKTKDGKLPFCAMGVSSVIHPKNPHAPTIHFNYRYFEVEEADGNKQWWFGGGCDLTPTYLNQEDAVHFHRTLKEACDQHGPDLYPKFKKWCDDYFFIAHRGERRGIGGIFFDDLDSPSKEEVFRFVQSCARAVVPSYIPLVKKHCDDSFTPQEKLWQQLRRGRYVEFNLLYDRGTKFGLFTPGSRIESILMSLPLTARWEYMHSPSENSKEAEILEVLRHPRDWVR
# How it was run: as §1
# [7] = target: T3, WT-CPOX (K404) (Homo sapiens, UniProt P36551); assay type: binding; details: compounds 50 µM, 1 h; gel-ABPP
# T3 sequence (P36551 111-454): T2 sequence (P36551 111-454)
# Chain of K351R mutant of Ku70 with Ku80 (P12956 whole entry K351R): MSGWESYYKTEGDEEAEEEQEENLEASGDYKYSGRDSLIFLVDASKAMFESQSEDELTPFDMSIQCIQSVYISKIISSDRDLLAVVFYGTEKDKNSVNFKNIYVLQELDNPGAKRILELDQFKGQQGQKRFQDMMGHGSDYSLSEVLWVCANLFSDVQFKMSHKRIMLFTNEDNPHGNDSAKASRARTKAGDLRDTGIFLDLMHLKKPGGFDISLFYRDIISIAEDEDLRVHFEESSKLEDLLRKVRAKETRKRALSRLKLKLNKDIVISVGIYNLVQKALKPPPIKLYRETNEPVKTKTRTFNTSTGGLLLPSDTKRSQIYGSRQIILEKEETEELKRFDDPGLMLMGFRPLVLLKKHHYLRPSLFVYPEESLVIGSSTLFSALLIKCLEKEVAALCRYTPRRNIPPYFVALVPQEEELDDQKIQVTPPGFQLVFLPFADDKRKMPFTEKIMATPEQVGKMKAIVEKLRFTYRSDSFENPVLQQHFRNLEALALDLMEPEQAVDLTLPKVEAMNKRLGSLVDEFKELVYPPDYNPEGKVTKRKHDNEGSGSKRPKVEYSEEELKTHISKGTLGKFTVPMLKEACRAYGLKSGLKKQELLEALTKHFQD
# Chain of Ku70/Ku80 heterodimer (P12956 whole entry, one chain of several): as the sequence (P12956 whole entry K351R) above, with R351K counted along it
# Chain of preformed Ku70-Ku80 complex (P12956 whole entry, one chain of several): as the sequence (P12956 whole entry K351R) above, with R351K counted along it
# Chain of K351 of XRCC6 (Ku70) (P12956 whole entry): as the sequence (P12956 whole entry K351R) above, with R351K counted along it
structure (smiles),measurement,setting,value
O=c1[nH]c2ccccc2c(=O)o1 [Compound 11e],blockade of co-immunoprecipitation of K351R mutant of Ku70 with Ku80,[1],Neither 11e nor 33e blocked
same,liganding of K351 of XRCC6,[2],liganded
same,blockade of Ku70 co-immunoprecipitation with Ku80,[3],blocked co-immunoprecipitation with Ku80 in a concentration-dependent manner
same,effect on preformed Ku70-Ku80 complex,[4],does not block
O=C(ON1C(=O)c2ccccc2C1=O)c1cc(C(F)(F)F)cc(C(F)(F)F)c1 [Compound 12a],engagement of K53 of GSTT2B by chemical proteomics,[5],engaged
O=Cc1c(O)cc(O)cc1O [Compound 28p],R value (DMSO/compound) for K404 of CPOX,[6],3.3
same,blockade of P4 labelling of WT-CPOX,[7],partially blocked
